Test results as given in ChEMBL document CHEMBL1909610, “Synthesis and antioxidant activities of novel 4-Schiff base-7-benzyloxy-coumarin derivatives” (Bioorg Med Chem Lett, 2011).

Tests used:
Assay type in all cases: functional; call rule not given here
[1] = system: Radical scavenging activity; assay: Antioxidant activity assessed as DPPH free radical scavenging activity after 30 mins by spectrophotometric analysis
Outline: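 Sample dissolved in DMF at several concentrations, added to 0.004% (w/v) DPPH in ethanol, incubated at 37 °C. Absorbance at 517 nm after 30 min. Percent scavenging computed against a control lacking scavenger; triplicate means; IC50 taken as concentration giving 50% radical scavenging.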

[2] = Antioxidant activity assessed as ABTS radical scavenging activity after 3 mins by spectrophotometric analysis
Outline: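 ABTS radical cation generated from 2 mM ABTS stock in PBS pH 7.4 reacted with 70 mM K2S2O8 in the dark at room temperature for 15-16 h, then diluted with PBS to A734 0.700 ± 0.030. Sample solutions at various concentrations mixed with ABTS radical (0.1:1.9 ml). Absorbance read at ambient temperature after 3 min. Percent scavenging vs control without sample; triplicate; IC50 = concentration scavenging 50%.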

[3] = Antioxidant activity assessed as superoxide anioin radical scavenging activity after 5 mins by spectrophotometric analysis
Outline: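 Pyrogallol autoxidation at room temperature: 0.05 M Tris-HCl buffer, sample in DMF at various concentrations and 30 mM 1,2,3-trihydroxybenzene reacted 5 min. Stopped with 8.0 M HCl; absorbance at 320 nm against blank. Percent scavenging vs no-sample absorbance, triplicate; IC50 as concentration scavenging 50%.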

[4] = Antioxidant activity assessed as hydroxyl radical scavenging activity after 1 hr by spectrophotometric analysis
Outline: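 Salicylate method: 20 mM sodium salicylate, 1.5 mM FeSO4, sample at various concentrations, then 6 mM H2O2 (stock levels), mixed and held in a 37 °C water bath 1 h. Absorbance at 510 nm against blank; percent scavenging vs no-sample absorbance; triplicate; ascorbic acid positive control; IC50 as 50% scavenging concentration.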

| IC50 ([1]; read-out: IC50) | IC50 ([2]; read-out: IC50) | IC50 [3] | IC50 ([4]; read-out: IC50) | IC50 [4] | IC50 [1] | IC50 [2] | Structure (SMILES) |
| --- | --- | --- | --- | --- | --- | --- | --- |
| 1610 µM | 15.5 µM | 419 µM | 97.9 µM |  |  |  | O=c1cc(/C=N\Nc2ccc([N+](=O)[O-])cc2)c2c(OCc3ccccc3)cc(OCc3ccccc3)cc2o1 |
| 1290 µM | 9.74 µM | 131 µM |  | Not Active |  |  | N/N=C\c1cc(=O)oc2cc(OCc3ccccc3)ccc12 |
|  | 363 µM | 36.5 µM | > 2000 µM |  | Not Active |  | N/N=C\c1cc(=O)oc2cc(OCc3ccccc3)cc(OCc3ccccc3)c12 |
| 57.7 µM | 13.2 µM | 416 µM | 455 µM |  |  |  | O=c1cc(/C=N\Nc2ccccc2)c2ccc(OCc3ccccc3)cc2o1 |
| 76.4 µM | 40.1 µM | 303 µM | 401 µM |  |  |  | O=c1cc(/C=N\Nc2ccccc2)c2c(OCc3ccccc3)cc(OCc3ccccc3)cc2o1 |
| 1350 µM | 9.51 µM | > 2000 µM | > 2000 µM |  |  |  | O=c1cc(/C=N\Nc2ccc([N+](=O)[O-])cc2)c2ccc(OCc3ccccc3)cc2o1 |
| 10.5 µM | 6.49 µM | 181 µM | 1970 µM |  |  |  | O=c1cc(/C=N\Nc2ccc([N+](=O)[O-])cc2[N+](=O)[O-])c2ccc(OCc3ccccc3)cc2o1 |
|  |  | 292 µM | 734 µM |  | Not Active | Not Active | O=c1cc(/C=N\Nc2ccc([N+](=O)[O-])cc2[N+](=O)[O-])c2c(OCc3ccccc3)cc(OCc3ccccc3)cc2o1 |
| 857 µM | 9.25 µM | 217 µM | 34.6 µM |  |  |  | Nc1ccccc1/N=C\c1cc(=O)oc2cc(OCc3ccccc3)ccc12 |
| 315 µM | 7.53 µM | 258 µM | 624 µM |  |  |  | Nc1ccccc1/N=C\c1cc(=O)oc2cc(OCc3ccccc3)cc(OCc3ccccc3)c12 |
| 36.6 µM | 64.5 µM | 525 µM | 233 µM |  |  |  | O=c1cc(/C=N\c2ccc(O)cc2)c2ccc(OCc3ccccc3)cc2o1 |
| 6.91 µM | 3.57 µM | 249 µM | 107 µM |  |  |  | O=c1cc(/C=N\c2ccc(O)cc2)c2c(OCc3ccccc3)cc(OCc3ccccc3)cc2o1 |
| 33.3 µM | 1.29 µM | 469 µM |  | Not Active |  |  | O=c1cc(/C=N\c2ccccc2O)c2ccc(OCc3ccccc3)cc2o1 |
| 16.2 µM | 7.76 µM | 33.1 µM | 348 µM |  |  |  | O=c1cc(/C=N\c2ccccc2O)c2c(OCc3ccccc3)cc(OCc3ccccc3)cc2o1 |
| 2410 µM | 22.8 µM | > 2000 µM | > 2000 µM |  |  |  | O=c1cc(/C=N\O)c2ccc(OCc3ccccc3)cc2o1 |
|  | 38.6 µM | > 2000 µM |  | Not Active | Not Active |  | O=c1cc(/C=N\O)c2c(OCc3ccccc3)cc(OCc3ccccc3)cc2o1 |
|  |  | 146 µM |  | Not Active | Not Active | Not Active | O=c1cc(-c2nc3ccccc3[nH]2)c2ccc(OCc3ccccc3)cc2o1 |
| 43.8 µM | 12.8 µM | 15.6 µM | 73.8 µM |  |  |  | O=C1O[C@H]([C@@H](O)CO)C(O)=C1O [ASCORBIC ACID] |
| 65.8 µM | 37 µM | 254 µM | > 2000 µM |  |  |  | Cc1cc(C(C)(C)C)c(O)c(C(C)(C)C)c1 [BUTYLATED HYDROXYTOLUENE] |
